EBV gp42 block = Epstein-Barr virus gp42 inhibitors, primary screen, biochemical, uHTS, fluorescence polarization | AID 1085, 2008 | Fluorescence polarization binding assay, mP read-out | inhibition, % (tested at 21.74 µM) | hit rate 0.42% among 220,000 | Glycoprotein 42 (Epstein-Barr virus (strain AG876)), Q1HVG2; in the data active = inhibition above about 50%
Target sequence (Q1HVG2 whole entry, looked up): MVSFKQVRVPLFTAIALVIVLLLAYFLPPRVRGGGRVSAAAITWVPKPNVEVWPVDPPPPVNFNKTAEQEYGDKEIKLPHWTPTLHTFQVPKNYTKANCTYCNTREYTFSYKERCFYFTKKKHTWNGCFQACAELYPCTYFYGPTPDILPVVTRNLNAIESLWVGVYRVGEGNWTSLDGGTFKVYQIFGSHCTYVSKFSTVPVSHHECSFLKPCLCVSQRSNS
GPR7 antagonist = GPR7 receptor antagonists, primary screen, cell-based, fluorescence, single concentration | Neuropeptides B/W receptor type 1 (Homo sapiens), P48145 | GPR7-expressing cells, fluorescence antagonist assay | inhibition, % at 4.4 µM | hit rate 1.1% among 290,000; in the data active = inhibition above about 16%, passing the limit was not always enough;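 note: cells stimulated with the agonist NPW; 0% = agonist with vehicle and 100% = vehicle without agonist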
Target sequence (P48145 whole entry, looked up): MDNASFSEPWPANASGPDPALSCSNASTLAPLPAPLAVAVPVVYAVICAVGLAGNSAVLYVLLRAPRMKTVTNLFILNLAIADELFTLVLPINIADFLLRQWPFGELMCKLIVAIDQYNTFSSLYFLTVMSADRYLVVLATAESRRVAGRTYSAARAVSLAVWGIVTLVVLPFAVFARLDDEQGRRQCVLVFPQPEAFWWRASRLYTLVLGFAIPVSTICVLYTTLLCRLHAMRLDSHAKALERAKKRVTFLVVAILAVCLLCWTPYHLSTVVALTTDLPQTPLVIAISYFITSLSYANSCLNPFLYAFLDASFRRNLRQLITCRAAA
NS3 helicase inh = inhibitors of HCV NS3 helicase, primary screen, biochemical, Cy5 molecular beacon fluorescence. Hepatitis C virus NS3 helicase. NS3 helicase DNA unwinding. inhibition, % at 10.9 µM. hit rate 0.56% among 290,000;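 active = inhibition above the mean of all tested compounds plus 3 SD, set per campaign, cut at about 35% in these data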;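 note: 0% = DMSO wells and 100% = thioflavine S control wells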
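System: Hepatitis C virus NS3 helicase domain fragment enzyme | Reagent: Annealed dual-labelled DNA beacon duplex, ATP-started | Compound dosing: 10.9 µM single point, 0.8% DMSO | Incubation: 1 h reaction at 25 °C, ATP-initiated | Technique: Cy5 fluorescence | Evaluation: Percent inhibition from t60/t0 fluorescence ratio | Benchmarks: Low DMSO, high thioflavine S at 110 µM | Replication: Singlicate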
EBNA-1 inh = EBNA-1 DNA-binding inhibitors, primary screen, biochemical, fluorescence polarization | AID 1950, 2009 | inhibition, % at 14.8 µM | hit rate 0.34% among 300,000; in the data active = inhibition above about 28%
ZTA DNA inh = ZTA (EBV) inhibition in EBNA-1 counter-screen; hit rate 0.15% among 320,000; inhibition, % at 11 µM; P03206; ZTA-DNA binding, fluorescence polarization; AID 2234; in the data active = inhibition above about 33%
HCV core dimer = inhibitors of HCV core protein dimerization, primary screen, biochemical, TR-FRET, high-throughput; TR-FRET GST/Flag-core106 dimerization, 1536-well; inhibition, % at 5 µM; AID 1899, 2009; hit rate 0.33% among 300,000;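 active = inhibition above the mean of all tested compounds plus 3 SD, set per screening campaign, cut at about 45% in these data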
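Material: Tagged HCV core106 pair (GST and Flag) | Amount: GST-core106 13.5 nM, Flag-core106 17 nM | Medium: KF-containing HEPES buffer, pH 7.45, DTT, CHAPS, BSA | Reagent: Eu donor and XL665 acceptor anti-tag antibodies | Schedule: 4 h at 22.5 °C | Technique: Time-resolved FRET, ex 340 nm, em 617 and 671 nm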
NS3 helicase cf = HCV NS3 helicase inhibitors, retest, confirmation, biochemical, Cy5 molecular beacon fluorescence, triplicate; NS3 helicase DNA unwinding; shares compounds with NS3 helicase inh; hit rate 31% among 1,600; inhibition, % at 10.9 µM; AID 1943, 2009;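 active = inhibition above the mean of all tested compounds plus 3 SD, cutoff set per campaign, cut at about 36% in these data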
DNA FID counter = compounds displacing fluorescent DNA intercalator, artefact control for HCV NS3 helicase inhibitor project, biochemical, FID fluorescence, triplicate | shares compounds with NS3 helicase inh | DNA fluorescent intercalator displacement | inhibition, % at 7.9 µM | hit rate 4% among 1,600 | AID 1945, 2009; in the data active = inhibition above about 37%;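 note: 0% = vehicle and 100% = reference compound; higher means more displacement of ethidium bromide from the DNA hairpin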
The depositor's hits bear a star; · = no result shown. An excerpt weighted towards active compounds, which were near 2.3% of everything screened.

SMILES	EBV gp42 block	GPR7 antagonist	NS3 helicase inh	EBNA-1 inh	ZTA DNA inh	HCV core dimer	NS3 helicase cf	DNA FID counter
O=C1NC(=O)C(=C/C=C/c2coc3ccc(Br)cc3c2=O)C(=O)N1	-14	-6	48*	-1	21	4	·	·
COc1cccc(N2C(=O)CC(=O)NC2=O)c1	-16	9	28	0	-7	2	·	·
Cn1nccc1C(=O)N1CCC2(CC1)OCCO2	·	-24	1	7	10	4	·	·
C[C@]12C=CC(=O)C=C1C=C[C@@H]1C2CC[C@]2(C)C(=O)CCC12 (some centres not stated)	·	3	20	-4	-9	-13	·	·
N#CC(C#N)=Cc1ccc(-c2ccccc2F)o1	101*	0	7	0	4	4	·	·
CC(C)CN1CCN(Cc2cccc3c2OCO3)CC1CCO (configuration not stated)	9	-12	-9	4	1	7	·	·
CC(=O)N1CCN(c2ccc(N=Cc3c(O)n(-c4ccc(Cl)cc4)c(=O)[nH]c3=O)cc2)CC1	-17	-9	43*	-7	6	30	-11	-27
O=c1c2ccccc2[nH]c(=S)n1-c1ccc(Br)cc1	-13	-7	-9	-5	6	4	·	·
COc1ccc(-c2nn(CCC#N)cc2C(=O)NCc2ccccc2)cc1[N+](=O)[O-]	·	-14	10	·	·	·	·	·
CC(=O)c1c(C)[nH]c(C(=O)N2CCC3(CC2)OCCO3)c1C	-20	-8	-3	-8	16	-9	·	·
CNS(=O)(=O)c1ccc(-c2ccc(C=C3C(=O)NC(=O)NC3=O)o2)cc1	·	-1	45*	2	3	4	-28	6
O=c1[nH]c(=S)n(-c2ccc(Br)cc2)c(O)c1C=Nc1ccc(N2CCOCC2)cc1	86*	-6	37*	5	6	18	11	-14
CCC(C)n1c(O)c(/C=N/Nc2ccccc2)c(=O)[nH]c1=S (configuration not stated)	-11	-6	15	4	4	-7	·	·
c1ccc(-c2[nH]c(-c3ccccc3)[n+](CC3CO3)c2-c2ccccc2)cc1 (configuration not stated)	57*	-5	-20	10	9	13	·	·
COC(=O)CCCCC1SCC(NC(=O)c2ccccc2)C1Cl (configuration not stated)	53*	-6	-6	-2	11	3	·	·
Cc1ccc(N2C(=O)NC(=O)/C(=C/C=C/c3ccco3)C2=O)cc1	-166	-2	39*	8	8	4	-8	6
O=[N+]([O-])O[C@H]1CO[C@H]2[C@@H]1OC[C@H]2O[N+](=O)[O-]	·	·	·	-1	7	5	·	·
CN(C)C1C(=O)C(C(N)=O)=C(O)C2(O)C(=O)C3=C(O)c4c(O)cccc4C(C)(O)C3CC12 (configuration not stated)	·	-13	42*	3	-4	0	4	11
O=C(O)c1cccc2c1NC(c1cccc([N+](=O)[O-])c1)C1CC(Sc3ccccc3[N+](=O)[O-])C(Cl)C21 (configuration not stated)	10	-5	29	·	·	·	·	·
Cn1cccc1/C=C1/C(=O)NC(=O)N(Cc2ccc(F)cc2)C1=O	48	5	33	3	14	-2	·	·
CCOc1ccc(-n2c(O)c(C=Nc3ccc(N4CCOCC4)cc3)c(=O)[nH]c2=O)cc1	-6	-5	7	-8	12	3	·	·
O=C(N/N=C/c1c(O)n(C2CCCCC2)c(=S)[nH]c1=O)c1ccccc1O	·	5	-17	-1	13	10	·	·
CN1C(=O)/C(=C\c2ccc(Br)s2)C(=O)NC1=S	·	-15	35	-5	1	5	·	·
O=[N+]([O-])c1ccc(NCc2ccccc2)c2nonc12	-62	34*	8	-6	4	-7	·	·
C[N+](C)(C)CC(=O)O	·	·	·	0	-14	-9	·	·
SMILES	EBV gp42 block	GPR7 antagonist	NS3 helicase inh	EBNA-1 inh	ZTA DNA inh	HCV core dimer	NS3 helicase cf	DNA FID counter
S=C(NC1CCCCC1)N1CCC(c2cnc[nH]2)CC1	·	·	·	6	-2	7	·	·
Cc1c2ccncc2c(C)c2c1[nH]c1ccccc12	113*	-15	42*	-6	5	-52	57*	83*
Cc1ccc(N2C(=O)CC(=O)NC2=O)cc1Cl	·	7	45*	-3	4	-9	-3	33
CN1C(=O)C(=Cc2ccc(N3CCCCCC3)o2)C(=O)N(C)C1=S	-149	-3	10	-5	-6	9	·	·
O=C1NC(=S)NC(=O)C1=Cc1ccc(Br)s1	·	-9	45*	-7	-4	4	56*	8
Nc1ncc([N+](=O)[O-])s1	·	·	·	·	2	·	·	·
CCOP(=O)(Cc1ccccc1)OCC	·	·	·	-1	7	3	·	·
Cc1ccc2c(c1Cl)NC(C(=O)O)C1CC(Sc3ccccc3[N+](=O)[O-])C(Cl)C21 (configuration not stated)	3	-1	14	-2	-5	66*	·	·
Cc1ccccc1-n1c(O)c(C=Nc2ccc(N(C)C)cc2)c(=O)[nH]c1=O	-25	3	43*	43*	172*	-12	-12	-14
COC(=O)[C@@H]1[C@@H](C(=O)OC)C2(c3ccccc3-c3ccccc32)N(c2ccc(Cl)cc2)N1C#N	3	16*	-2	8	6	42	·	·
COc1ccc(CN2CCN(C(=O)Cc3ccccc3)CC2)cc1Br	·	10	-3	4	-1	-4	·	·
Cc1cccc(N2C(=O)NC(=O)/C(=C/c3cc4c(cc3[N+](=O)[O-])OCO4)C2=O)c1	83*	-18	8	-9	-6	-4	·	·
COC(=O)C[C@]1(C(=O)OC)CN(C#N)N(c2ccc(Cl)cc2)C12c1ccccc1-c1ccccc12	5	24*	-17	4	17	42	·	·
CC(C)c1ccc(-n2c(O)c(/C=N/NC(=O)c3ccccc3O)c(=O)[nH]c2=S)cc1	-24	0	74*	-1	1	5	74*	21
COC(=O)C(O)(c1ccc(NC(=O)c2ccccc2)cc1)C(F)(F)F (configuration not stated)	-11	19	0	0	4	1	·	·

Bioassay records (PubChem)
